From ChEMBL document CHEMBL4028886 (J Med Chem, 2017)

Key:
[1] = tested on: Rattus norvegicus; experiment: Neurotoxicity in Sprague-Dawley rat assessed as effect on time spent in closed arm at 10 mg/kg, ip administered 30 mins prior to test by elevated plus maze test relative to control; assay type: toxicity, organism-based; settings: in vivo, 0.5 h
Summary of the method: (§1)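 Male Sprague–Dawley rats, 10 per group, dosed 10 mg/kg ip daily for 10 days and 30 min before testing. DMSO vehicle controls. Elevated plus maze, rats placed centrally and video-tracked. Recorded: time in closed and open arms, arm entries, path length.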

[2] = tested on: Rattus norvegicus; experiment: Neurotoxicity in Sprague-Dawley rat assessed as effect on distance traveled in open arms at 10 mg/kg, ip administered 30 mins prior to test by elevated plus maze test relative to control; assay type: toxicity, organism-based; settings: in vivo, 0.5 h; summary of the method: as §1
[3] = target: Sodium-dependent noradrenaline transporter (Homo sapiens, UniProt P23975); experiment: Inhibition of re-uptake of [3H]MPP+ at human NET expressed in HEK293 cells preincubated for 5 mins followed by […] addition measured after 3 min by liquid scintillation counting; assay type: cell-based; settings: hek293
Summary of the method: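 HEK293 cells stably expressing human DAT or NET, seeded on PDL-coated plates 24 h before. Preincubated 5 min in Krebs–HEPES buffer pH 7.3 with compound at 0.001 μM to 1 mM (DMSO stock diluted in buffer). Substrate then added: 0.2 μM [3H]dopamine for DAT, 1 min; 0.05 μM [3H]MPP+ for NET, 3 min. Room temperature. Uptake stopped with ice-cold buffer. Cells lysed in 1% SDS and counted by scintillation. Unspecific uptake defined with 10 μM mazindol. IC50 by nonlinear regression.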

[4] = tested on: Rattus norvegicus; experiment: Neurotoxicity in Sprague-Dawley rat assessed as pelvic elevation score at 10 mg/kg, ip administered 30 mins prior to test (reference value: 3.8 +/- 0.6325); assay type: toxicity, organism-based; settings: in vivo, 0.5 h
[5] = tested on: Rattus norvegicus; experiment: Neurotoxicity in Sprague-Dawley rat assessed as body position score at 10 mg/kg, ip administered 30 mins prior to test (reference value: 1.8 +/- 0.4216); assay type: toxicity, organism-based; settings: in vivo, 0.5 h
[6] = tested on: Rattus norvegicus; experiment: Neurotoxicity in Sprague-Dawley rat assessed as touch escape score at 10 mg/kg, ip administered 30 mins prior to test (reference value: 1.2 +/- 1.033); assay type: toxicity, organism-based; settings: in vivo, 0.5 h
[7] = tested on: Rattus norvegicus; experiment: Neurotoxicity in Sprague-Dawley rat assessed as effect on immobility time at 10 mg/kg, ip administered 30 mins prior to test by forced swim test relative to control; assay type: toxicity, organism-based; settings: in vivo, 0.5 h
Summary of the method: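 Male Sprague–Dawley rats, 10 per group, dosed 10 mg/kg ip daily for 10 days and 30 min before testing. DMSO vehicle controls. Forced swim in a cylinder 18 cm diameter with 23 cm water at 25 °C. 15 min pretest, then a 5 min test 24 h later. Immobility duration scored over the 5 min.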

[8] = tested on: Rattus norvegicus; experiment: Neurotoxicity in Sprague-Dawley rat assessed as toe pinch score at 10 mg/kg, ip administered 30 mins prior to test (reference value: 1.8 +/- 0.6325); assay type: toxicity, organism-based; settings: in vivo, 0.5 h
[9] = tested on: Rattus norvegicus; experiment: Neurotoxicity in Sprague-Dawley rat assessed as effect on number of crossings of the center at 10 mg/kg, ip administered 30 mins prior to test by open field test relative to control; assay type: toxicity, organism-based; settings: in vivo, 0.5 h
Summary of the method: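 Male Sprague–Dawley rats, 10 per group, given 10 mg/kg ip daily for 10 days and 30 min before each test. DMSO vehicle group as control. Open field arena 100 × 100 cm with 40 cm walls. Animals video-tracked for 10 min.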

[10] = tested on: Rattus norvegicus; experiment: Neurotoxicity in Sprague-Dawley rat assessed as limb tone score at 10 mg/kg, ip administered 30 mins prior to test (reference value: 3.3 +/- 0.6749); assay type: toxicity, organism-based; settings: in vivo, 0.5 h

Chain of Sodium-dependent noradrenaline transporter (P23975 whole entry): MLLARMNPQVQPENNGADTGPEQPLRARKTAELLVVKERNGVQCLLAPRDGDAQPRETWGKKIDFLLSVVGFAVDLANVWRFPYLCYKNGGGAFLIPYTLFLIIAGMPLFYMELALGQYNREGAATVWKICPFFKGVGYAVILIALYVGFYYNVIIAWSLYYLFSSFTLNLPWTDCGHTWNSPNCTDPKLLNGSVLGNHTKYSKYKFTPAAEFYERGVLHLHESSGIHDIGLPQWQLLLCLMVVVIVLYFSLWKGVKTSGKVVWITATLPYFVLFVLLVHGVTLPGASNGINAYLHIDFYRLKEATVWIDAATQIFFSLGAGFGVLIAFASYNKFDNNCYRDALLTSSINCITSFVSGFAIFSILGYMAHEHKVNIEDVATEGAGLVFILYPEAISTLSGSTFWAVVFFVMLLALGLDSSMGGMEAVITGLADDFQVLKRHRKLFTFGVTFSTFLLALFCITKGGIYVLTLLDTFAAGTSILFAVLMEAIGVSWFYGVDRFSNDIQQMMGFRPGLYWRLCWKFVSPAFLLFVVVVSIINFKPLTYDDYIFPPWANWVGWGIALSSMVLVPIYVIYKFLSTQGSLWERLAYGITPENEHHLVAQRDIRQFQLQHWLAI

In the case of `[O-][S+](Cc1cccs1)C(c1ccccc1)c1ccccc1` (stereo not given), the Activity [1] is reported as “Non-Toxic”, the Activity [2] is reported as “Non-Toxic” and the IC50 [3] is reported as “Not Active”. For the same compound, the Activity [4] was 3.6, the Activity [5] was 1.9 and the Activity [6] was 1.2. The Activity [7] was “Non-Toxic”, the Activity [8] was 1.6 and the Activity [9] was “Non-Toxic”. For the same compound, the Activity [10] was 3.5.
